Assay results published in ChEMBL document CHEMBL1125497, “Synthesis and anticonvulsant activity of enaminones” (J Med Chem, 1992).

Experiments:
[1] = Antiepileptic activity in male CF1 mice 2 hr after oral administration measured in maximum electroshock seizure(MES) test at a dose of 10 mg/kg (no. of animals treated /protected); activity value is 4/4; type: functional, Mus musculus
[2] = test system: Rattus norvegicus; assay: Per oral dose (30 mg/Kg) reducing rat corneal kindling 0.5 hr after administration.; type: functional
How it was run: (§1)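 Sprague-Dawley rats (85–95 g initial) were kindled with 4 s, 8 mA corneal stimulations (butacaine anesthesia) to 10 consecutive stage 5 seizures. After a vehicle shock and a 2-day shock-free period, test drug was given ip or po and a single shock applied at time of peak effect. Seizures were scored on a modified Racine 0–5 scale. ED50 is the dose reducing severity by 50% (Litchfield–Wilcoxon).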

[3] = test system: Rattus norvegicus; assay: Average seizure score for the rat cornea 0.5 hr after peroral administration of 50 mg/kg of compound; type: functional; settings: route oral; how it was run: as §1
[4] = Antiepileptic activity in male CF1 mice 4 hr after administration measured in neurological toxicity (Tox) test at a dose of 300 mg/kg (no. of animals treated /protected); activity value is 0/2; type: functional, Mus musculus
[5] = Antiepileptic activity in male CF1 mice 4 hr after administration measured in maximum electroshock seizure(MES) test at a dose of 100 mg/kg (no. of animals treated /protected); activity value is 0/3; type: functional, Mus musculus
[6] = Antiepileptic activity in male CF1 mice 2.00 hours after oral administration measured in neurological toxicity (Tox) test at a dose of 6 mg/kg (no. of animals treated /protected); activity value is 0/4; type: functional, Mus musculus
[7] = test system: Rattus norvegicus; assay: Dose reducing the seizure severity in rat cornea 0.5 hr after peroral administration.; type: ADME, organism-based; settings: po; how it was run: as §1
[8] = Antiepileptic activity in male CF1 mice 30 min after administration measured in subcutaneous pentylenetetrazole (scMet) test at a dose of 100 mg/kg (no. of animals treated /protected); activity value is 0/1; type: functional, Mus musculus
[9] = Protective index was measured as TD50/ED50; type: ADME; settings: read-out: PI
[10] = Time of peak anticonvulsant effect in CF1 mice; type: functional, Mus musculus
How it was run: (§2)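 Male CF1 mice (ca. 24–34 g), compound in 0.5% methylcellulose suspension given ip or po; time (h) at which MES protection (against tonic hind limb extension) peaked was recorded and used for ED50 determination.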

[11] = Antiepileptic activity in male CF1 mice 30 min after administration measured in maximum electroshock seizure(MES) test at a dose of 300 mg/kg (no. of animals treated /protected); activity value is 1/1; type: functional, Mus musculus
[12] = Dose at which anticonvulsant activity was observed in mice; type: functional, Mus musculus
[13] = Oral dose producing neurotoxic effects in 50% of rats; type: ADME, organism-based; settings: rat, in vivo
How it was run: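 Phase VI screen in male Sprague-Dawley rats dosed orally. MES protection and rotorod toxicity were scored as animals responding over animals tested at 0.25, 0.5, 1, 2 and 4 h.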

[14] = Antiepileptic activity in male CF1 mice 30 min after administration measured in subcutaneous pentylenetetrazole (scMet) test at a dose of 300 mg/kg (no. of animals treated /protected); activity value is 0/1; type: functional, Mus musculus
[15] = Antiepileptic activity in male CF1 mice 4 hr after administration measured in neurological toxicity (Tox) test at a dose of 100 mg/kg (no. of animals treated /protected); activity value is 0/4; type: functional, Mus musculus
[16] = test system: Rattus norvegicus; assay: Per oral dose (0 mg/Kg) reducing rat corneal kindling 0.5 hr after administration.; type: functional; how it was run: as §1
[17] = test system: Rattus norvegicus; assay: Per oral dose (50 mg/Kg) reducing rat corneal kindling 0.5 hr after administration.; type: functional; how it was run: as §1
[18] = Antiepileptic activity in male CF1 mice 4 hr after administration measured in subcutaneous pentylenetetrazole (scMet) test at a dose of 300 mg/kg (no. of animals treated /protected); activity value is 0/1; type: functional, Mus musculus
[19] = Time of peak neurotoxic effect in CF1 mice; type: ADME; settings: mouse, in vivo
How it was run: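 Male CF1 mice (ca. 24–34 g), compound ip in 0.5% methylcellulose suspension; neurological deficit assessed by rotorod test, time (h) of peak neurotoxic effect recorded for TD50 determination.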

[20] = test system: Rattus norvegicus; assay: Average seizure score for the rat cornea 0.5 hr after peroral administration of 0 mg/kg of compound; type: functional; settings: route oral; how it was run: as §1
[21] = Antiepileptic activity in male CF1 mice 4 hr after oral administration measured in maximum electroshock seizure(MES) test at a dose of 10 mg/kg (no. of animals treated /protected); activity value is 3/4; type: functional, Mus musculus
[22] = Dose showing neurotoxicity in 50% of the at the time of peak neurotoxic effect in CF1 MICE after po administration.; type: toxicity, organism-based; settings: CF1, mouse, in vivo
How it was run: (§3)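 Phase II quantification in CF1 male mice (ca. 24–34 g), dosing ip or po in 0.5% methylcellulose suspension. ED50 is protection from tonic hind limb extension in MES. TD50 is rotorod neurotoxicity. Both were read at time of peak effect and derived by Litchfield–Wilcoxon with 95% confidence limits.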

[23] = test system: Rattus norvegicus; assay: Per oral dose (75 mg/Kg) reducing rat corneal kindling 0.5 hr after administration.; type: functional; how it was run: as §1
[24] = test system: Rattus norvegicus; assay: Average seizure score for the rat cornea 0.5 hr after peroral administration of 60 mg/kg of compound; type: functional; settings: route oral; how it was run: as §1
[25] = Antiepileptic activity in male CF1 mice 1 hr after oral administration measured in neurological toxicity (Tox) test at a dose of 50 mg/kg (no. of animals treated /protected); activity value is 0/4; type: functional, Mus musculus
[26] = Antiepileptic activity in male CF1 mice 4 hr after oral administration measured in maximum electroshock seizure(MES) test at a dose of 50 mg/kg (no. of animals treated /protected); activity value is 2/4; type: functional, Mus musculus
[27] = Protective index was measured as TD50/MES ED50 in mice on po administration; type: ADME, organism-based; settings: mouse, in vivo, read-out: PI
How it was run: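 Male CF1 mice (ca. 24–34 g) dosed orally with 0.5% methylcellulose suspension. MES ED50 (protection of 50% from tonic hind limb extension) and rotorod TD50, each determined at time of peak effect by Litchfield and Wilcoxon. PI = TD50/MES ED50.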

[28] = Dose protecting 50% of the mice from tonic hind limb extension at the time of […] after ip administration.; type: functional; settings: Mus musculus, Hindlimb; how it was run: as §3
[29] = Dose producing neurotoxic effects in 50% of the CF1 mice after intraperitoneal administration.; type: ADME; settings: CF1, mouse, in vivo, ip; how it was run: as §3
[30] = Antiepileptic activity in male CF1 mice 0.5 hr after oral administration measured in neurological toxicity (Tox) test at a dose of 50 mg/kg (no. of animals treated /protected); activity value is 0/4; type: functional, Mus musculus
[31] = Time of peak anticonvulsant effect in CF1 MICE after po administration.; type: functional, Mus musculus; how it was run: as §2
[32] = Antiepileptic activity in male CF1 mice 30 min after administration measured in neurological toxicity (Tox) test at a dose of 100 mg/kg (no. of animals treated /protected); activity value is 0/8; type: functional, Mus musculus
[33] = Antiepileptic activity in male CF1 mice 0.25 hr after oral administration measured in neurological toxicity (Tox) test at a dose of 50 mg/kg (no. of animals treated /protected); activity value is 0/4; type: functional, Mus musculus

SMILES | Average seizure score [3] | Activity [4] | Activity [5] | Activity [8] | selectivity ratio [9] | TPE [10] | Activity [11] | Dose [12] | TD50 [13] | Activity [14] | Reduction [16] | Reduction [17] | Activity [18] | TPE [19] | Average seizure score [20] | further results
COC(=O)C1C(=O)C=C(Nc2ccc(Cl)cc2)CC1C (centres undefined) | 1.7 | 0 | 0 | 0 | 9.7 | 0.5 | 1 | <=100 mg kg-1 | > 380 mg/kg | 0 | 0% | 67% | 0 | 2 | 4.9 | Activity [1]: 4; Reduction [2]: 40%; Activity [6]: 0; ED50 ([7]; rat, in vivo): 34.2 mg/kg; Activity [15]: 0; Activity [21]: 3
COC(=O)C1C(=O)C=C(NCc2ccccc2)CC1C (centres undefined) | 3.6 | 0 | 0 | 0 | 7.7 | 0.5 | 1 | <=100 mg kg-1 | > 500 mg/kg | 0 | 0% | 29% | 0 | 1 | 5 | TD50 [22]: > 500 mg/kg; Reduction [23]: 47%; Average seizure score [24]: 3; Activity [25]: 0; ED50 ([7]; Rattus norvegicus, Cornea): 78.3 mg/kg; Activity [26]: 2; selectivity ratio [27]: > 3.1; ED50 [28]: 42 mg/kg; TD50 [29]: > 500 mg/kg; Activity [30]: 0; TPE [31]: 0.5 h; Activity [32]: 0; Activity [33]: 0
